In ChEMBL document CHEMBL1667760, “Synthesis and biological evaluation of 3,5-diaryl isoxazoline/isoxazole linked 2,3-dihydroquinazolinone hybrids as anticancer agents” (2011):
The source made the active and inactive calls. No cut-off for these calls is given here.

Tests used:
786-0 = assay: Cytotoxicity against human 786-0 cells after 48 hrs by sulforhodamine B assay; assay type: functional; settings: 786-0, 48 h
Method in brief: (§1)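 Run by the NCI 60-cell-line screen. A one-dose pre-test was done first, followed by the main test over a 5-log dose range (10^-4 to 10^-8 M). Results are reported as log molar GI50 (50% net growth inhibition), TGI (total growth inhibition) and LC50 (50% net cell death), with mean-graph midpoints across all lines.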

MOLT-4 = assay: Cytotoxicity against human MOLT4 cells after 48 hrs by sulforhodamine B assay; assay type: functional; settings: MOLT-4, 48 h; method in brief: as §1
ACHN = assay: Cytotoxicity against human ACHN cells after 48 hrs by sulforhodamine B assay; assay type: functional; method in brief: as §1
CCRF-CEM = assay: Cytotoxicity against human CCRF-CEM cells after 48 hrs by sulforhodamine B assay; assay type: functional; method in brief: as §1
OVCAR-8 = assay: Cytotoxicity against human OVCAR8 cells after 48 hrs by sulforhodamine B assay; assay type: functional; settings: OVCAR-8, 48 h; method in brief: as §1
[1] = Cytotoxicity against human […] cells after 48 hrs by sulforhodamine B assay; assay type: functional; method in brief: as §1
PC-3 = assay: Cytotoxicity against human PC3 cells after 48 hrs by sulforhodamine B assay; assay type: functional; settings: PC-3, 48 h
Method in brief: (§2)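 Cells were grown in RPMI 1640 with 10% FBS and 2 mM L-glutamine, plated at densities set by doubling time, and pre-incubated 24 h at 37 °C, 5% CO2. Drugs were tested at 0.1, 1, 10 and 100 µM in triplicate wells for 48 h continuous exposure. Cells were fixed with 10% TCA (final) and stained with 0.4% SRB. A540 was read against a 690 nm reference, and percent growth was calculated relative to control. Experiments were repeated three times.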

KM12 = assay: Cytotoxicity against human KM12 cells after 48 hrs by sulforhodamine B assay; assay type: functional; settings: KM12, 48 h; method in brief: as §1
A549 = assay: Cytotoxicity against human A549 cells after 48 hrs by sulforhodamine B assay; assay type: functional; settings: A549, 48 h; method in brief: as §2
LOX IMVI = assay: Cytotoxicity against human LOXIMVI cells after 48 hrs by sulforhodamine B assay; assay type: functional; method in brief: as §1
HL-60(TB) = assay: Cytotoxicity against human HL-60(TB) cells after 48 hrs by sulforhodamine B assay; assay type: functional; settings: HL-60, 48 h
Method in brief: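 Run by the NCI 60 human tumour cell line screen. A one-dose pre-test across sixty lines came first. The main test then used a 5-log dose range (10^-4–10^-8 M). Values derived per cell line were GI50 (log molar concentration for 50% net growth inhibition), TGI (total growth inhibition) and LC50 (50% net cell death).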

UACC-62 = assay: Cytotoxicity against human UACC62 cells after 48 hrs by sulforhodamine B assay; assay type: functional; settings: UACC-62, 48 h
Method in brief: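 NCI 60-cell-line panel screen of human tumor lines: a one-dose pre-test, then the main test over a 5-log range (10^-4–10^-8 M). GI50, TGI and LC50 are reported as log molar concentrations for 50% net growth inhibition, total growth inhibition and 50% net cell death. Mean graph midpoints are also calculated.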

COLO 205 = assay: Cytotoxicity against human COLO205 cells after 48 hrs by sulforhodamine B assay; assay type: functional; settings: COLO 205, 48 h; method in brief: as §1
DU-145 = assay: Cytotoxicity against human DU145 cells after 48 hrs by sulforhodamine B assay; assay type: functional; settings: DU-145, 48 h; method in brief: as §1
NCI-H23 = assay: Cytotoxicity against human NCI-H23 cells after 48 hrs by sulforhodamine B assay; assay type: functional; settings: NCI-H23, 48 h; method in brief: as §1
SK-MEL-28 = assay: Cytotoxicity against human SK-MEL-28 cells after 48 hrs by sulforhodamine B assay; assay type: functional; settings: SK-MEL-28, 48 h; method in brief: as §1
MCF7 [2] = assay: Reduction of cyclin A expression in human MCF7 cells at 5 uM after 24 hrs by Western blotting; assay type: functional, cell-based
Method in brief: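 MCF-7 cells, kept in DMEM with 10% fetal calf serum at 37 °C under 5% CO2, treated 24 h. Lysis in ice-cold RIPA with protease inhibitors; Bradford quantitation; 30 µg protein per lane on 12% SDS-PAGE, then PVDF. Primary antibodies (1:500) at 4 °C overnight; HRP secondary (1:2000); chemiluminescence detection; β-actin loading control.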

OVCAR-5 = assay: Cytotoxicity against human OVCAR5 cells after 48 hrs by sulforhodamine B assay; assay type: functional; settings: OVCAR-5, 48 h; method in brief: as §1
SF-295 = assay: Cytotoxicity against human SF295 cells after 48 hrs by sulforhodamine B assay; assay type: functional; settings: SF-295, 48 h; method in brief: as §1
MDA-MB-231 = assay: Cytotoxicity against human MDA-MB-231 cells after 48 hrs by sulforhodamine B assay; assay type: functional; settings: MDA-MB-231, 48 h; method in brief: as §1
OVCAR-4 = assay: Cytotoxicity against human OVCAR4 cells after 48 hrs by sulforhodamine B assay; assay type: functional; settings: OVCAR-4, 48 h; method in brief: as §1
HOP-92 = assay: Cytotoxicity against human HOP92 cells after 48 hrs by sulforhodamine B assay; assay type: functional; settings: HOP-92, 48 h; method in brief: as §1
MCF7 [3] = assay: Cell cycle arrest in human MCF7 cells assessed as accumulation at G1 phase at 5 uM after 24 hrs using propidium iodide staining by flow cytometry relative to control; assay type: functional
Method in brief: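 MCF-7 cells were seeded at 5×10^5 per 60 mm dish and grown 24 h. They were then exposed to 5 uM compound for a further 24 h, with untreated control cells alongside. Cells were trypsinised, fixed in ice-cold 70% ethanol (4 °C, 30 min), treated with 1 mg/ml RNase A (37 °C, 30 min) and stained with propidium iodide/citrate/Triton solution. DNA content was read by flow cytometry on 20,000 events.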

CAKI-1 = assay: Cytotoxicity against human Caki1 cells after 48 hrs by sulforhodamine B assay; assay type: functional; settings: CAKI-1, 48 h; method in brief: as §1
[4] = read-out: pLC50 (the source's name) (converted)

COc1cc(C2NC(=O)c3ccccc3N2)ccc1OCCCCCOc1c(OC)cc(C2=NOC(c3cc(OC)c(OC)c(OC)c3)C2)cc1OC (stereo not drawn) showed a GI50 (786-0) of 23.4 µM, a CC50 (786-0; [4]) of over 100 µM and a TGI (786-0; read-out: pTGI (converted)) of 61.7 µM. For the same compound, the GI50 (MOLT-4) was 0.479 µM, the CC50 (MOLT-4; [4]) was over 100 µM and the TGI (MOLT-4; read-out: pTGI) was over 100 µM. For the same compound, the GI50 (ACHN) was 0.324 µM, the CC50 (ACHN; [4]) was over 100 µM and the TGI (ACHN; read-out: pTGI) was over 100 µM. For the same compound, the GI50 (CCRF-CEM) was 0.631 µM, the CC50 (CCRF-CEM; [4]) was over 100 µM and the TGI (CCRF-CEM; read-out: pTGI) was over 100 µM. It also gave an LC50 (OVCAR-8) of over 100 µM, a GI50 (OVCAR-8; read-out: pGI50 (converted)) of 24.5 µM and a TGI (OVCAR-8; read-out: pTGI) of over 100 µM. It also gave a GI50 [1] of 0.0851 µM, a CC50 [1, 4] of over 100 µM and a TGI ([1]; read-out: pTGI (converted)) of 2.29 µM. For the same compound, the LC50 (PC-3) was over 100 µM, the GI50 (PC-3; read-out: pGI50 (converted)) was 28.8 µM and the TGI (PC-3; read-out: pTGI) was over 100 µM. It also gave a GI50 (KM12) of 5.5 µM, a CC50 (KM12; [4]) of over 100 µM and a TGI (KM12; read-out: pTGI) of over 100 µM. It also gave an LC50 (A549) of over 100 µM, a GI50 (A549; read-out: pGI50 (converted)) of 0.324 µM and a TGI (A549; read-out: pTGI) of over 100 µM. It also gave a GI50 (LOX IMVI) of 14.1 µM, a CC50 (LOX IMVI; [4]) of over 100 µM and a TGI (LOX IMVI; read-out: pTGI) of over 100 µM. For the same compound, the GI50 (HL-60(TB)) was 11.2 µM, the CC50 (HL-60(TB); [4]) was over 100 µM and the TGI (HL-60(TB); read-out: pTGI) was over 100 µM. The GI50 (UACC-62) was 0.257 µM, the CC50 (UACC-62; [4]) was over 100 µM and the TGI (UACC-62; read-out: pTGI) was over 100 µM. For the same compound, the GI50 (COLO 205) was 34.7 µM, the CC50 (COLO 205; [4]) was over 100 µM and the TGI (COLO 205; read-out: pTGI) was over 100 µM. It also gave a GI50 (DU-145) of 22.4 µM, a CC50 (DU-145; [4]) of over 100 µM and a TGI (DU-145; read-out: pTGI) of over 100 µM. It also gave a GI50 (NCI-H23) of 0.603 µM, a CC50 (NCI-H23; [4]) of over 100 µM and a TGI (NCI-H23; read-out: pTGI) of over 100 µM. It also gave a GI50 (SK-MEL-28) of 5.25 µM, a CC50 (SK-MEL-28; [4]) of over 100 µM and a TGI (SK-MEL-28; read-out: pTGI) of over 100 µM. For the same compound, the Activity (MCF7 [2]) was “Active”, the GI50 (OVCAR-5) was 36.3 µM and the CC50 (OVCAR-5; [4]) was over 100 µM. It also gave a TGI (OVCAR-5; read-out: pTGI) of over 100 µM, a GI50 (SF-295) of 0.398 µM and a CC50 (SF-295; [4]) of over 100 µM. It also gave a TGI (SF-295; read-out: pTGI) of over 100 µM, a GI50 (MDA-MB-231) of 14.8 µM and a CC50 (MDA-MB-231; [4]) of over 100 µM. The TGI (MDA-MB-231; read-out: pTGI) was over 100 µM, the GI50 (OVCAR-4) was 0.355 µM and the CC50 (OVCAR-4; [4]) was over 100 µM. For the same compound, the TGI (OVCAR-4; read-out: pTGI) was over 100 µM, the GI50 (HOP-92) was 60.3 µM and the CC50 (HOP-92; [4]) was over 100 µM. It also gave a TGI (HOP-92; read-out: pTGI) of over 100 µM, an Activity (MCF7 [3]) of 32.15% and a GI50 (CAKI-1) of over 100 µM. The CC50 (CAKI-1; [4]) was over 100 µM and the TGI (CAKI-1; read-out: pTGI) was over 100 µM.
